Laboratory results from ChEMBL document CHEMBL4689842, “EUbOPEN Chemogenomics Library wave 1” (2021).

Test system: Fibroblast
Assay: Multiplex assay against human fibroblast
Type: toxicity, cell-based
Outline: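 Phenotypes for tubulin, mitochondrial mass and membrane permeability are expressed as per cents of healthy-nucleus cells. Cells were stained live at seeding with Hoechst33342, BioTracker Green Microtubule Cytoskeleton Dye, MitoTracker Red and Annexin V Alexa Fluor 680, then imaged after compound addition on a CQ1 microscope at 37°C and 5% CO2. Machine-learning gating in CellPathfinder separated Hoechst high-intensity objects from normal cells, divided normal cells by nuclear state (healthy, pyknosed, fragmented) and divided pyknosed cells into mitotic or apoptotic.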

[1] = 12 h, 1 µM, compound concentration 1 uM, replicate 1
[2] = 12 h, 1 µM, compound concentration 1 uM, replicate 2
[3] = 12 h, 10 µM, compound concentration 10 uM, replicate 1
[4] = 12 h, 10 µM, compound concentration 10 uM, replicate 2
[5] = 24 h, 1 µM, compound concentration 1 uM, replicate 1
[6] = 24 h, 1 µM, compound concentration 1 uM, replicate 2
[7] = 24 h, 10 µM, compound concentration 10 uM, replicate 1
[8] = 24 h, 10 µM, compound concentration 10 uM, replicate 2
[9] = 48 h, 1 µM, compound concentration 1 uM, replicate 1
[10] = 48 h, 1 µM, compound concentration 1 uM, replicate 2
[11] = 48 h, 10 µM, compound concentration 10 uM, replicate 1
[12] = 48 h, 10 µM, compound concentration 10 uM, replicate 2

With `CC(C)N1CCC(C)(C)c2cc(C#Cc3ccc(C(=O)O)cc3)ccc21` as the compound, how does the “Population Apoptotic (%)” value [1] read?
Its value is 89%.

And the “Population Fragmented Nuclei (%)” value [1]?
The value was 42%.

And the “Population Healthy Nuclei (%)” value [1]?
The value was 41%.

What about the “Population Hoechst High Intensity Objects (%)” value [1] of the same compound?
The value was 41%.

And the “Population Membrane Permeable-Phenotype (%)” value [1]?
Its value is 30%.

And the “Population Mitochondria Different-Phenotype (%)” value [1]?
Its value is 6%.

What about the “Population Mitotic Cells (%)” value [1] of the same compound?
Its value is 10%.

What about the “Population Normal (%)” value [1] of the same compound?
Its value is 58%.

And the “Population Pyknosed Nuclei (%)” value [1]?
Its value is 15%.

And the “Population Tubulin-Different-Phenotype (%)” value [1]?
Its value is 46%.

And the “Total Cell Count” value [1]?
The value was 207.

And the “Population Apoptotic (%)” value [2]?
The value was 20%.

What about the “Population Fragmented Nuclei (%)” value [2] of the same compound?
The value was 16%.

What about the “Population Healthy Nuclei (%)” value [2] of the same compound?
The value was 75%.

And the “Population Hoechst High Intensity Objects (%)” value [2]?
The value was 13%.

And the “Population Membrane Permeable-Phenotype (%)” value [2]?
Its value is 6%.

What about the “Population Mitochondria Different-Phenotype (%)” value [2] of the same compound?
Its value is 15%.

What about the “Population Mitotic Cells (%)” value [2] of the same compound?
Its value is 80%.

What about the “Population Normal (%)” value [2] of the same compound?
The value was 86%.

And the “Population Pyknosed Nuclei (%)” value [2]?
The value was 8%.

And the “Population Tubulin-Different-Phenotype (%)” value [2]?
Its value is 20%.

And the “Total Cell Count” value [2]?
The value was 69.

And the “Population Apoptotic (%)” value [3]?
Its value is 75%.

And the “Population Fragmented Nuclei (%)” value [3]?
Its value is 89%.

What about the “Population Healthy Nuclei (%)” value [3] of the same compound?
The value was 6%.

And the “Population Hoechst High Intensity Objects (%)” value [3]?
Its value is 76%.

What about the “Population Membrane Permeable-Phenotype (%)” value [3] of the same compound?
Its value is 14%.

And the “Population Mitochondria Different-Phenotype (%)” value [3]?
The value was 0%.

What about the “Population Mitotic Cells (%)” value [3] of the same compound?
Its value is 25%.

And the “Population Normal (%)” value [3]?
The value was 23%.

What about the “Population Pyknosed Nuclei (%)” value [3] of the same compound?
The value was 3%.

And the “Population Tubulin-Different-Phenotype (%)” value [3]?
The value was 7%.

And the “Total Cell Count” value [3]?
The value was 898.

And the “Population Apoptotic (%)” value [4]?
The value was 0%.

And the “Population Fragmented Nuclei (%)” value [4]?
The value was 55%.

And the “Population Healthy Nuclei (%)” value [4]?
The value was 44%.

And the “Population Hoechst High Intensity Objects (%)” value [4]?
The value was 71%.

And the “Population Membrane Permeable-Phenotype (%)” value [4]?
Its value is 4%.

And the “Population Mitochondria Different-Phenotype (%)” value [4]?
Its value is 14%.

And the “Population Mitotic Cells (%)” value [4]?
The value was 0%.

And the “Population Normal (%)” value [4]?
The value was 28%.

What about the “Population Pyknosed Nuclei (%)” value [4] of the same compound?
The value was 0%.

What about the “Population Tubulin-Different-Phenotype (%)” value [4] of the same compound?
Its value is 28%.

And the “Total Cell Count” value [4]?
The value was 327.

What about the “Population Apoptotic (%)” value [5] of the same compound?
The value was 85%.

And the “Population Fragmented Nuclei (%)” value [5]?
Its value is 39%.

And the “Population Healthy Nuclei (%)” value [5]?
Its value is 48%.

What about the “Population Hoechst High Intensity Objects (%)” value [5] of the same compound?
Its value is 41%.

And the “Population Membrane Permeable-Phenotype (%)” value [5]?
The value was 29%.

What about the “Population Mitochondria Different-Phenotype (%)” value [5] of the same compound?
The value was 1%.

And the “Population Mitotic Cells (%)” value [5]?
The value was 14%.

And the “Population Normal (%)” value [5]?
Its value is 58%.

And the “Population Pyknosed Nuclei (%)” value [5]?
The value was 11%.

What about the “Population Tubulin-Different-Phenotype (%)” value [5] of the same compound?
The value was 38%.

And the “Total Cell Count” value [5]?
The value was 202.

What about the “Population Apoptotic (%)” value [6] of the same compound?
Its value is 50%.

And the “Population Fragmented Nuclei (%)” value [6]?
Its value is 18%.

And the “Population Healthy Nuclei (%)” value [6]?
Its value is 76%.

And the “Population Hoechst High Intensity Objects (%)” value [6]?
The value was 4%.

And the “Population Membrane Permeable-Phenotype (%)” value [6]?
Its value is 3%.

What about the “Population Mitochondria Different-Phenotype (%)” value [6] of the same compound?
The value was 10%.

What about the “Population Mitotic Cells (%)” value [6] of the same compound?
Its value is 50%.

And the “Population Normal (%)” value [6]?
Its value is 95%.

And the “Population Pyknosed Nuclei (%)” value [6]?
The value was 5%.

What about the “Population Tubulin-Different-Phenotype (%)” value [6] of the same compound?
The value was 18%.

And the “Total Cell Count” value [6]?
Its value is 81.

And the “Population Apoptotic (%)” value [7]?
Its value is 72%.

What about the “Population Fragmented Nuclei (%)” value [7] of the same compound?
The value was 86%.

And the “Population Healthy Nuclei (%)” value [7]?
Its value is 7%.

What about the “Population Hoechst High Intensity Objects (%)” value [7] of the same compound?
Its value is 78%.

And the “Population Membrane Permeable-Phenotype (%)” value [7]?
Its value is 33%.

What about the “Population Mitochondria Different-Phenotype (%)” value [7] of the same compound?
The value was 0%.

And the “Population Mitotic Cells (%)” value [7]?
The value was 27%.

And the “Population Normal (%)” value [7]?
Its value is 21%.

What about the “Population Pyknosed Nuclei (%)” value [7] of the same compound?
The value was 5%.

And the “Population Tubulin-Different-Phenotype (%)” value [7]?
The value was 20%.

What about the “Total Cell Count” value [7] of the same compound?
Its value is 921.

And the “Population Apoptotic (%)” value [8]?
The value was 100%.

What about the “Population Fragmented Nuclei (%)” value [8] of the same compound?
The value was 49%.

What about the “Population Healthy Nuclei (%)” value [8] of the same compound?
Its value is 47%.

What about the “Population Hoechst High Intensity Objects (%)” value [8] of the same compound?
Its value is 66%.

What about the “Population Membrane Permeable-Phenotype (%)” value [8] of the same compound?
Its value is 3%.

And the “Population Mitochondria Different-Phenotype (%)” value [8]?
The value was 3%.

What about the “Population Mitotic Cells (%)” value [8] of the same compound?
Its value is 0%.

And the “Population Normal (%)” value [8]?
The value was 33%.

And the “Population Pyknosed Nuclei (%)” value [8]?
Its value is 2%.

And the “Population Tubulin-Different-Phenotype (%)” value [8]?
The value was 26%.

What about the “Total Cell Count” value [8] of the same compound?
Its value is 352.

And the “Population Apoptotic (%)” value [9]?
The value was 57%.

What about the “Population Fragmented Nuclei (%)” value [9] of the same compound?
The value was 47%.

And the “Population Healthy Nuclei (%)” value [9]?
Its value is 45%.

What about the “Population Hoechst High Intensity Objects (%)” value [9] of the same compound?
Its value is 45%.

What about the “Population Membrane Permeable-Phenotype (%)” value [9] of the same compound?
The value was 29%.

What about the “Population Mitochondria Different-Phenotype (%)” value [9] of the same compound?
Its value is 0%.

What about the “Population Mitotic Cells (%)” value [9] of the same compound?
The value was 42%.

And the “Population Normal (%)” value [9]?
Its value is 54%.

And the “Population Pyknosed Nuclei (%)” value [9]?
The value was 6%.

And the “Population Tubulin-Different-Phenotype (%)” value [9]?
The value was 29%.

What about the “Total Cell Count” value [9] of the same compound?
Its value is 202.

And the “Population Apoptotic (%)” value [10]?
The value was 0%.

What about the “Population Fragmented Nuclei (%)” value [10] of the same compound?
Its value is 57%.

What about the “Population Healthy Nuclei (%)” value [10] of the same compound?
Its value is 42%.

And the “Population Hoechst High Intensity Objects (%)” value [10]?
The value was 35%.

What about the “Population Membrane Permeable-Phenotype (%)” value [10] of the same compound?
Its value is 14%.

And the “Population Mitochondria Different-Phenotype (%)” value [10]?
Its value is 5%.

And the “Population Mitotic Cells (%)” value [10]?
The value was 100%.

What about the “Population Normal (%)” value [10] of the same compound?
The value was 64%.

What about the “Population Pyknosed Nuclei (%)” value [10] of the same compound?
The value was 0%.

And the “Population Tubulin-Different-Phenotype (%)” value [10]?
The value was 25%.

What about the “Total Cell Count” value [10] of the same compound?
The value was 198.

And the “Population Apoptotic (%)” value [11]?
Its value is 60%.

What about the “Population Fragmented Nuclei (%)” value [11] of the same compound?
Its value is 90%.

And the “Population Healthy Nuclei (%)” value [11]?
Its value is 6%.

What about the “Population Hoechst High Intensity Objects (%)” value [11] of the same compound?
Its value is 77%.

And the “Population Membrane Permeable-Phenotype (%)” value [11]?
The value was 25%.

And the “Population Mitochondria Different-Phenotype (%)” value [11]?
Its value is 0%.

What about the “Population Mitotic Cells (%)” value [11] of the same compound?
Its value is 40%.

And the “Population Normal (%)” value [11]?
The value was 22%.

What about the “Population Pyknosed Nuclei (%)” value [11] of the same compound?
Its value is 2%.

What about the “Population Tubulin-Different-Phenotype (%)” value [11] of the same compound?
Its value is 18%.

And the “Total Cell Count” value [11]?
The value was 1050.

And the “Population Apoptotic (%)” value [12]?
Its value is 0%.

What about the “Population Fragmented Nuclei (%)” value [12] of the same compound?
The value was 93%.

And the “Population Hoechst High Intensity Objects (%)” value [12]?
Its value is 84%.

What about the “Population Membrane Permeable-Phenotype (%)” value [12] of the same compound?
Its value is 20%.

What about the “Population Mitochondria Different-Phenotype (%)” value [12] of the same compound?
Its value is 10%.

And the “Population Mitotic Cells (%)” value [12]?
The value was 0%.

And the “Population Normal (%)” value [12]?
Its value is 15%.

What about the “Population Pyknosed Nuclei (%)” value [12] of the same compound?
The value was 0%.

And the “Population Tubulin-Different-Phenotype (%)” value [12]?
The value was 10%.

What about the “Total Cell Count” value [12] of the same compound?
The value was 961.
